This passage reports Loss, IC50 and Kd results from ChEMBL document CHEMBL1134949, “New irreversible adenosine A(1) antagonists based on FSCPX” (Bioorg Med Chem Lett, 2002).

Assay [1] has as its target T1, Adenosine receptor A1 (Homo sapiens) (UniProt P30542).
T1 sequence (whole entry): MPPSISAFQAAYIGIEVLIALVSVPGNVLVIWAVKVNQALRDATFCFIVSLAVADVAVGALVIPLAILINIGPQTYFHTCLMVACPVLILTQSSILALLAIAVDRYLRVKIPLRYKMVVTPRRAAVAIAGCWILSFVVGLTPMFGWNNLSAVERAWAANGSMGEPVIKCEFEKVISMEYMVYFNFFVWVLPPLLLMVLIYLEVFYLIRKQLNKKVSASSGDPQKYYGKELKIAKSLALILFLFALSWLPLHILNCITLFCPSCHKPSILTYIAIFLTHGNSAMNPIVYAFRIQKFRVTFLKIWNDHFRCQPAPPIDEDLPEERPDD
Kind of assay: Percentage loss of [3H]DPCPX binding to Adenosine A1 receptor in the presence of Xanthine derivative at 100 nM from DDT1 MF2 cells. In kind it is cell-based. In short, it runs like this: (§1)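 DDT1 MF-2 cells preincubated with or without antagonist (5 or 100 nM) for 30 min at 30 °C, then 10 cell wash cycles to remove unbound ligand. Membranes then prepared and assayed for [3H]DPCPX Bmax and KD. Receptor loss is the reduction in Bmax versus control. Mean ± SE, n = 3-6.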

The target in assay [2] is T1, Adenosine receptor A1 (Homo sapiens). Description: Percentage loss of [3H]-DPCPX binding to Adenosine A1 receptor in the presence of Xanthine derivative at 5 nM from DDT1 MF2 cells. In kind it is cell-based. In a few lines:
as §1

Assay [3] is described as follows: Inhibitory concentration against [3H]DPCPX binding to Adenosine A1 receptor from DDT1 MF2 cells.
A short description of assay [4]: Equilibrium dissociation constant for [3H]DPCPX binding to Adenosine A1 receptor from DDT1 MF2 cell membranes.

pIC50, pKd: −log10 of the molar value. Several values for one entry are separate records, joined by “and”; a condition that tells them apart may be missing. Identical values can stand only once.

Consider `CCCn1c(=O)c2nc(C3CCCCC3)[nH]c2n(CCCCC(=O)c2ccc(S(=O)(=O)F)cc2)c1=O`, for which the Loss in assay [1] was 78%; in assay [2], 56%.
Take `CCCn1c(=O)c2nc(C3CCCC3)[nH]c2n(CCCNC(=O)c2ccc(S(=O)(=O)F)cc2)c1=O`: the pIC50 (as a rule, the IC50 on a negative log10 scale, so that one unit is a factor of ten) in assay [3] was 7.68. Also, the pKd (in general, the Kd on a negative log10 scale, so that one unit is a factor of ten) in assay [4] is 9.44 and 9.51.
Turning to `CCCn1c(=O)c2nc(C3CCCC3)[nH]c2n(CCCCC(=O)c2ccc(S(=O)(=O)F)cc2)c1=O`, the figures for the Loss in assay [1] and in assay [2] were 73% and 51%, respectively.
The like results for `CCCn1c(=O)c2nc(C3CC4CCC3C4)[nH]c2n(CCCCC(=O)c2ccc(S(=O)(=O)F)cc2)c1=O` (stereo not drawn) were, in that order, 81% and 50%.
